Source: PubChem BioAssay
Hits are enriched below; roughly 2% of the tested compounds scored in any of these assays.
HCV core dimer: blocks dimerization of HCV core protein | inhibition, % at 5 µM | AID 1899 | hit rate 0.33% among 300,000 | TR-FRET GST/Flag-core106 dimerization, 1536-well;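 active = inhibition above the mean of all tested compounds plus 3 SD, set per screening campaign, cut at about 45% in these data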
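System: GST-tagged and Flag-tagged HCV core protein residues 1-106 / Input: core106 proteins, GST 13.5 nM and Flag 17 nM / Buffer or medium: KF-containing HEPES buffer, pH 7.45, DTT, CHAPS, BSA / Probe or stimulus: Eu-anti-GST and XL665-anti-Flag labelled anti-tag antibodies / Schedule: 4 h, 22.5 °C incubation / Technique: TR-FRET 671 and 617 nm emission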
DNA FID counter: displaces DNA intercalator in HCV helicase counter-screen; DNA fluorescent intercalator displacement, fluorescence; hit rate 0.17% among 290,000; inhibition, % at 7.9 µM; AID 1845; in the data active = inhibition above about 37%;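 note: higher means more ethidium bromide displaced from hairpin DNA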
eIF4H FP inh: inhibitors of RNA binding by human eIF4H | eIF4H fluorescence polarization binding assay | AID 2012 | hit rate 0.94% among 290,000 | inhibition, % at 35 µM;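 note: calls also rest on retests at 20 µM and on dose response follow-up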
PABP FP inh: PABP-poly(A) binding inhibition; PABP-poly(A) RNA binding, fluorescence polarization; inhibition, % at 35 µM; hit rate 1% among 290,000;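 note: calls also rest on retests at 20 µM and on dose response follow-up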
PABP1 MLLE inh: inhibitors of microRNA-mediated deadenylation, human PABP1 MLLE binding; P11940; GST-MLLE / FITC-PAM2 fluorescence polarization; hit rate 0.36% among 360,000; inhibition, % at 20 µM; in the data active = inhibition above about 35%, passing the limit was not always enough
NS3 helicase inh: HCV NS3 helicase inhibition; NS3 helicase DNA unwinding, Cy5 molecular beacon fluorescence; inhibition, % at 10.9 µM; hit rate 0.56% among 290,000; AID 1800;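 active = inhibition above the mean of all tested compounds plus 3 SD, set per campaign, cut at about 35% in these data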
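Control set: DMSO versus 110 µM thioflavine S; Material: NS3 helicase fragment of HCV; Measured by: Cy5 fluorescence at 0 and 60 min, beacon hairpin quenching; Read-out basis: percent inhibition from t60/t0 fluorescence ratio; Times: reaction time 60 min, 25 °C; Repeats: single replicate; Compound dosing: single dose, 10.9 µM nominal final, DMSO 0.8% final.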
Large screens that a line does not name were inactive. Unless noted, the rule behind the calls is not given here.

CON/C=N/C(=S)Nc1ncc(C(F)(F)F)cc1Cl	PABP1 MLLE inh 42
CCN(CC)C(=O)[C@H]1C[C@H](CC(=O)NCc2cccc(C(F)(F)F)c2)C(=O)N2CCc3c([nH]c4cc(CCC(=O)N(C)C)ccc34)[C@]12C	none (no result: HCV core dimer, DNA FID counter, eIF4H FP inh, PABP FP inh, NS3 helicase inh)
Cc1ccc(C(=O)COC(=O)CCC(=O)Nc2ccccc2Cl)cc1[N+](=O)[O-]	eIF4H FP inh 4.8, PABP FP inh 102
Cc1cc2oc(C(=O)Nc3ccc(S(=O)(=O)Nc4nccs4)cc3)cc(=O)c2cc1Cl	HCV core dimer 58
O=C1NC(c2ccccc2Br)=N/C1=C\c1ccco1	eIF4H FP inh 57, PABP FP inh 47
CCCS(=O)(=O)NC(=O)C1(C)CCN(C(=O)c2cccc(C(F)(F)F)c2)C1 (stereo unspecified)	none (no result: HCV core dimer, DNA FID counter, eIF4H FP inh, PABP FP inh, NS3 helicase inh)
CCOc1ccc2c(c1)n([O-])c1c([n+]2=O)CCCC1	PABP1 MLLE inh 42.6 (no result: HCV core dimer)
CC(=O)C1CCC2C3CC=C4CC(SC(=N)N)CCC4(C)C3CCC12C (stereo unspecified)	none (no result: HCV core dimer, DNA FID counter, eIF4H FP inh, PABP FP inh, NS3 helicase inh)
CSc1nccc(NC(=O)c2cccc(Br)c2)n1	none
CCOc1ccccc1N1Cc2ccccc2C1	HCV core dimer 54
CCc1ccc2cc3c(cc2n1)C(=O)c1ccccc1-3	none (no result: HCV core dimer, DNA FID counter, eIF4H FP inh, PABP FP inh, NS3 helicase inh)
Cc1cc(C)nc(Nc2nc(=O)c3ccccc3s2)n1	PABP1 MLLE inh 38
COc1c(O)cc2oc(-c3ccc(O)cc3)cc(=O)c2c1O	none (no result: DNA FID counter, NS3 helicase inh)
O=C(NCc1ccccc1)c1cc(C2COCCN2C(=O)C2CC2)on1 (stereo unspecified)	none (no result: HCV core dimer, DNA FID counter, eIF4H FP inh, PABP FP inh, NS3 helicase inh)
CCC(C)Oc1ccc(/C=C/c2[nH]c(=O)[nH]c(=O)c2[N+](=O)[O-])cc1OC (stereo unspecified)	none
CC(=O)N1CCC2(CC1)C/C(=N\NC(=S)Nc1ccccc1F)c1cc(O)ccc1O2	none
Cn1sccc1=O	PABP1 MLLE inh 37 (no result: DNA FID counter, eIF4H FP inh, PABP FP inh, NS3 helicase inh)
O=C(O)CCNc1ccc2c(c1)OCCO2	eIF4H FP inh 83, PABP FP inh 89
Nc1nonc1-c1nc2ccccc2n1CC(=O)N/N=C/c1ccc(-c2cccc(C(=O)O)c2)o1	eIF4H FP inh 86.2, PABP FP inh active (no result: HCV core dimer)
O=C(NCCN1CCCCC1)c1cc(Cl)ccc1Cl	none
COc1cc(C2Nc3cccc4cccc(c34)N2)ccc1O	eIF4H FP inh 79, PABP FP inh 39
CN(C)Cc1csc(Nc2ccc(C(F)(F)F)cn2)n1	none (no result: HCV core dimer, DNA FID counter, eIF4H FP inh, PABP FP inh, NS3 helicase inh)
O=C(NC(=S)Nc1ccccc1N1CCCCC1)c1ccco1	PABP1 MLLE inh 43
CCc1ccccc1NS(=O)(=O)c1ccc2c(c1)NC(=O)CC(=O)N2	eIF4H FP inh active, PABP FP inh 113
Cn1c(C(=O)N2CCCC2)cc2c(=O)n(C)c3ccccc3c21	none (no result: HCV core dimer)
O=C(/C=C/c1ccco1)NC(=S)Nc1cccc(-c2nc3ccccc3s2)c1	HCV core dimer 51.9 (no result: eIF4H FP inh, PABP FP inh)
N#Cc1c(-c2ccco2)ccn(Cc2ccc(F)cc2)c1=O	none
C[n+]1ccccc1/C=C/c1c(F)cccc1F	PABP FP inh 75.9 (no result: HCV core dimer)
Cc1cccn2c(=O)c3cc(C#N)c(=NC(=O)c4ccccc4)n(Cc4ccco4)c3nc12	HCV core dimer 46 (no result: DNA FID counter, eIF4H FP inh, PABP FP inh, NS3 helicase inh)
CC1CCN(C(=O)c2[nH]cnc2C(=O)N2CCN(c3ccccc3)CC2)CC1	none (no result: HCV core dimer, DNA FID counter, eIF4H FP inh, PABP FP inh, NS3 helicase inh)
Cc1ccc(-n2nc(-c3cccnc3)cc2C(=O)N2CCOCC2)c(C)c1	none
Cc1ccc(-c2cc(-c3ccc(C)o3)nc(N)c2C#N)cc1	HCV core dimer 60, eIF4H FP inh inconclusive, PABP FP inh inconclusive
Cc1ccc2c(c1)N(CCC(=O)NC1CCCCC1C)C(=O)CO2 (stereo unspecified)	none
CCN1CCN(C(=S)Nc2ccc3nc(N4CCN(C)CC4)cc(C)c3c2)CC1	none
CC(C)NC(=O)C1(C)CCN1Cc1cccc(C#N)c1 (stereo unspecified)	none (no result: HCV core dimer, DNA FID counter, eIF4H FP inh, PABP FP inh, NS3 helicase inh)
CC1(C)Nc2ccc(O)cc2-c2c1ssc2=S	PABP FP inh 1.0
OCc1nc2nc(Cl)c(Cl)nc2[nH]1	eIF4H FP inh 51.9, PABP FP inh 13.2
Cc1ccc2c(c1)-c1c(ssc1=S)C(C)(C)N2C(=O)CSc1nncn1C	eIF4H FP inh 2.4, PABP FP inh 55.5
CCCCn1c(SCC(=O)NC2CC2)nc2cc(C(=O)OC)ccc2c1=O	none (no result: HCV core dimer, DNA FID counter, eIF4H FP inh, PABP FP inh, NS3 helicase inh)
CC1=NN(c2ccc(C)cc2)C(=O)/C1=C\C=C\c1ccccc1	none
Cc1cc(C)c2oc(C(=O)Nc3ccc(S(=O)(=O)Nc4nccs4)cc3)cc(=O)c2c1	none
S=C(Nc1ccccc1)Nc1nc2ccccc2n1CCOc1ccccc1	none
N#CC(c1cccc([N+](=O)[O-])c1)C(CC(=O)c1ccccc1)c1ccccc1 (stereo unspecified)	none (no result: HCV core dimer, DNA FID counter, eIF4H FP inh, PABP FP inh, NS3 helicase inh)
O=C(O)CC(C(=O)O)c1ccc(OCCCCOc2ccc(C(CC(=O)O)C(=O)O)cc2)cc1 (stereo unspecified)	eIF4H FP inh 101, PABP FP inh 68
C=CC[C@H](CC(=O)NCCO)C(=O)NCCOC(=O)[C@@H](CC=C)Cc1ccc(F)cc1	none (no result: HCV core dimer, DNA FID counter, eIF4H FP inh, PABP FP inh, NS3 helicase inh)
COc1ccc(OC)c(N2Cc3cc(C)c(C)cc3C2)c1	eIF4H FP inh 105
CCSc1nnc(NC(=O)CSc2sc3c(O)cc(=O)[nH]c3c2C#N)s1	eIF4H FP inh 91, PABP FP inh 64
C#CCOCCOCCOCCNc1nc(N2CCOCC2)nc(N2CCN(C(=O)[C@H](CCCCN)n3cc([C@@H](N)C(C)CC)nn3)CC2)n1 (stereo partly specified)	DNA FID counter 38
O=c1cc(CN2CCCc3ccccc32)nc2sccn12	eIF4H FP inh 94
C#CCOCCOCCOCCNc1nc(N2CCN(C(=O)[C@H]([C@@H](C)CC)n3cc([C@@H](N)Cc4ccc(O)cc4)nn3)CC2)nc(N2CCN(C(=O)[C@H](Cc3ccc(O)cc3)n3cc([C@@H](N)CC(C)C)nn3)CC2)n1	none
COc1ccc(C2/C(=C(\O)c3ccc4c(c3)OCCO4)C(=O)C(=O)N2CCCn2ccnc2)cc1 (stereo unspecified)	none
CN1CCN(C(=O)CSc2nc(-c3cccs3)ccc2C#N)CC1	HCV core dimer 53
CC(=O)NCCOc1cccc2cccnc12	none
O=C1NN(c2cccc(Br)c2)C(=O)/C1=C/c1ccc(-c2cc([N+](=O)[O-])ccc2O)o1	eIF4H FP inh 96.1
Cc1ccc([C@H]2N[C@]3(CCCN(Cc4ccc(F)cc4)C3=O)[C@H]3C(=O)N(Cc4ccccc4)C(=O)[C@@H]23)cc1	none (no result: HCV core dimer, DNA FID counter, eIF4H FP inh, PABP FP inh, NS3 helicase inh)
COc1ccc(C(=O)Nc2cccc(/C=C(\CCC(=O)O)c3nc4ccccc4s3)c2)cc1	HCV core dimer 64.1
COc1ccc(OCC(=O)Nc2c(C(=O)N(CCN(C)C)Cc3ccco3)oc3ccccc23)cc1	DNA FID counter 41.3
CC(NC(=O)c1ccccc1)C(=O)NC1=NCCS1 (stereo unspecified)	none
CN(C)CCC1(C2=CCCC2)CC/C(=C/c2ccc(Cl)cc2)C1=O (stereo unspecified)	none (no result: HCV core dimer, DNA FID counter, eIF4H FP inh, PABP FP inh, NS3 helicase inh)
O=c1ccn2c(n1)SC(c1ccccc1)C2 (stereo unspecified)	none (no result: HCV core dimer, DNA FID counter, eIF4H FP inh, PABP FP inh, NS3 helicase inh)
